# Shown are actives, neighbours in structure and some others; about 2.8% of the full set was active somewhere.
# ASAP1 inh = ASAP1 ArfGAP inhibition. Q9ULH1. ASAP1-stimulated ARF1 GTP hydrolysis, GDP FP detection. inhibition, % at 16.5 µM. 360,000 tested, 0.19% active. AID 624377; in the data active = inhibition above about 25%
# Target sequence (Q9ULH1 325-724 limits assumed): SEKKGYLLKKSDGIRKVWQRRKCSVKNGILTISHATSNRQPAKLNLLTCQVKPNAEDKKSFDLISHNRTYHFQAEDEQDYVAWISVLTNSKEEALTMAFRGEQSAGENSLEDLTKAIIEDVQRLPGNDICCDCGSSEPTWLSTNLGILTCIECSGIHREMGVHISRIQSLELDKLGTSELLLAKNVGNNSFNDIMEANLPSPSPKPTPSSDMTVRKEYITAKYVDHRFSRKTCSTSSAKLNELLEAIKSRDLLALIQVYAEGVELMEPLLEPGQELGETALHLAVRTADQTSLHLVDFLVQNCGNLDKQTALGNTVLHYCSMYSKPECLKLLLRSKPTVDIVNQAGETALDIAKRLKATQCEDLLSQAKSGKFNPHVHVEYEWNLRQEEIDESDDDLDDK
# PAFAH1B3 FP inh = inhibitors of human PAFAH1B3 | inhibition, % at 3.39 µM | 340,000 tested, 0.28% active | Q15102 | recombinant PAFAH1B3, FP-rhodamine probe, fluorescence polarization;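 active = inhibition above the screen-wide average of all tested compounds plus 3 SD, cut at about 25% in these data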
# pPAFAH FP inh = pPAFAH (human) enzyme inhibition; 330,000 tested, 1.5% active; recombinant pPAFAH, FP-rhodamine probe fluorescence polarization; AID 463082; inhibition, % at 3.39 µM;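 active = inhibition above the mean inhibition across the screen plus 3 SD, cut at about 25% in these data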;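 also: inhibitors block binding of the rhodamine activity-based probe so polarization drops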
# PAFAH2 inh = inhibitors of human PAFAH2. inhibition, % at 3.39 µM. AID 492956. recombinant PAFAH2, FP-rhodamine activity probe, fluorescence polarization. 340,000 tested, 0.99% active;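 active = inhibition above the mean over all tested compounds plus 3 SD, cut at about 30% in these data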;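 also: inhibitors block probe labeling of enzyme so polarization drops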
# ARFGAP1 inhibitor = inhibits rat ARF GTPase activating protein 1. Arfgap1-stimulated ARF1 GTP hydrolysis, GDP FP detection. inhibition, % at 16.5 µM. 360,000 tested, 0.26% active. AID 651572;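 active = inhibition above a per-plate limit, mean inhibition of low control wells plus 3 SD, cut at about 25% in these data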
#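 system = rat Arfgap1 catalytic domain, aa 1-136 | technique = FP, GDP Alexa 633 tracer displaced from anti-GDP antibody, 620/688 nm | compound = one concentration, 16.5 µM, DMSO 1.26% | medium = HEPES-based buffer, pH 7.5 | timing = compound-enzyme preincubation 20 min, reaction 120 min, detection 60 min, 25 °C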
# PAFAH1B2 FP inh = inhibitors of human PAFAH1B2; P68402; recombinant PAFAH1B2, FP-rhodamine activity probe, fluorescence polarization; inhibition, % at 3.39 µM; 340,000 tested, 1.2% active;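 active = inhibition above the mean of all tested compounds plus 3 SD, cut at about 24% in these data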
# ASAP1 GAP conf = ASAP1 inhibition confirmed; ASAP1-stimulated Arf1 GTPase, GDP fluorescence polarization; shares compounds with ASAP1 inh; inhibition, % at 16.5 µM; 620 tested, 37% active;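 active = mean inhibition over triplicates exceeds the hit threshold derived for the earlier primary screening run, cut at about 25% in these data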
# Numbers stand for hits; - = inactive; . = not tested or not shown; ! = not confirmed by another sample.
SMILES,ASAP1 inh,PAFAH1B3 FP inh,pPAFAH FP inh,PAFAH2 inh,ARFGAP1 inhibitor,PAFAH1B2 FP inh,ASAP1 GAP conf
NC(=O)c1ccc(Oc2ccc(Cl)cc2)c([N+](=O)[O-])c1,-,-,-,-,-,-,.
COCCNc1nc(C)c(C(C)=O)s1,26.1,-,-,-,-,-,-
Cc1ccccc1S(=O)(=O)Cc1ccc(C(=O)NC(C)c2ccc3c(c2)OCCO3)o1 (centres undefined),-,-,-,-,-,-,.
CC(Cc1cccs1)NC(=S)Nc1ccc(Cl)cc1 (centres undefined),28.6,-,-,-,-,-,-
COc1cc(CN2C[C@@H](CO)O[C@@H](n3cnc4c(N5CCN(c6ccccc6)CC5)ncnc43)C2)cc(OC)c1OC,-,.,.,.,-,.,.
OCC[C@@H]1C[C@H](O)[C@@H](O)[C@@]2(OCc3cc(Cl)ccc32)O1,24.9,.,.,.,-,.,-
CC(C)[C@H](NC(=O)OC(C)(C)C)c1cc(C(=O)NC2CC2)c(N)s1,-,.,.,.,-,.,.
C/C(=N/NC(=O)CSc1nc2ccccc2s1)c1ccncc1,-,-,-,-,-,-,.
CC(=O)NCCNc1nc2cc(-c3ccccc3)sc2c(=O)n1C,28,.,.,.,-,.,-
CCN1CCN(Cc2ccc(NC(=O)c3cc(NC(=O)c4cc5cccc(OC)c5o4)cc(OC)c3)cc2C(F)(F)F)CC1,29!,-,-,-,-,-,49
Cc1cccn2c(=O)c(C=NCCO)c(NCc3ccco3)nc12,-,-,-,-,-,-,.
COc1ccc(CNC(=O)CN(Cc2ccccc2)C(=O)CCC(=O)Nc2ccccn2)cc1,-,-,-,-,-,-,.
CNC(=S)N(CCc1c(C)[nH]c2ccc(C)cc12)Cc1cccs1,26.1,-,-,-,-,-,-
CS(=O)(=O)Nc1ccc(-c2ccc(/C=C3\SC(N)=NC3=O)o2)cc1,29.8,-,-,-,-,-,61.9
Cc1ccsc1C(=O)OCC(=O)NC1CCCCC1,29,.,.,.,-,.,-
COC/C=C/C1=CC2=CC(=O)C(C)(OC(=O)c3cnc4ccccc4n3)C(=O)C2=CN1C1CC1 (centres undefined),-,-,-,-,-,-,.
COc1ccc(Cl)cc1NC(=O)COC(=O)c1cc(C)oc1C,24.9,-,-,-,-,-,-
CC(Nc1cccc2ccccc12)C(=O)N/N=C/c1ccc([N+](=O)[O-])cc1 (centres undefined),26,-,-,-,-,-,-
S=C(Nc1ccc2nsnc2c1)N1CCCC1,35.3,-,-,-,-,-,-
O=C(COC(=O)C1CCC1)Nc1ccc(Oc2ccccc2)cc1,-,-,-,-,-,-,.
CCn1c(=O)n(CC)c2cc(S(=O)(=O)Nc3c(C)cccc3C)ccc21,-,-,-,-,-,-,.
CCc1cc(=O)oc2cc(OC(C)C(=O)O)c(Cl)cc12 (centres undefined),27.0,-,-,-,-,-,-
CCCCCNC(=O)C(c1ccc(-c2ccccc2)cc1)n1c(=O)c(-c2cc3ccccc3[nH]2)nc2ccccc21 (centres undefined),-,.,.,.,-,.,.
Cc1nc2ccc(NC(=O)C3(C)CCCN(C(C)C)C3)cc2o1 (centres undefined),-,.,.,.,-,.,.
COc1ccc(OC)c(C2=NS(=O)(=O)N(C)C(C(=O)N3CCC4(CC3)OCCO4)=C2)c1,-,-,-,-,-,-,.
SMILES,ASAP1 inh,PAFAH1B3 FP inh,pPAFAH FP inh,PAFAH2 inh,ARFGAP1 inhibitor,PAFAH1B2 FP inh,ASAP1 GAP conf
CCOc1ccc(NC(=O)CN(C)C(=O)c2cn(-c3ccc(C)cc3)nc2-c2cccc(OC)c2)cc1OCC,34,-,.,-,-,-,-
COCCNC(=O)C1(C)Oc2ccccc2NC1=O (centres undefined),-,-,-,-,-,-,.
CCCc1nc2ccc(NC(C)=O)cc2c(=O)n1Cc1ccc(Cl)cc1,27.6,-,-,-,-,-,-
Cc1cc(C)c(C)c(S(=O)(=O)NCC(=O)Nc2ccc(F)cc2)c1C,-,-,-,-,-,-,.
COc1cc2cc(C(=O)N/N=C/c3ccccc3Cl)[nH]c2cc1OC,27.6,-,-,-,-,-,53.4
COc1ccc(C=NNC(=S)NN=Cc2ccc(OC)c(OC)c2)cc1OC,33.8,-,.,-,44.2,-,59.1
Cc1cccc(/C=N/NC(=O)C(C)Nc2cccc3ccccc23)n1 (centres undefined),29,-,-,-,-,-,-
